Source: PubChem BioAssay (several laboratories)
Platelet DG rel: modulates dense granule release in human platelets; human platelet-rich plasma, SFLLRN dense granule ATP release, luminescence; actives 0.22% (n = 300,000); inhibition, %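 (compounds screened at 7.5 µM in platelet-rich plasma)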;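 active means mean replicate score, as percent of positive control, at or above 50; inconclusive means mean below 50 but at least one replicate at or above 50; inactive means mean and every replicate below 50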
TRPC4 inh: TRPC4 (mouse) channel inhibition | Q9QUQ5 | HEK293 TRPC4beta/mu-opioid, DAMGO-evoked Fluo4 calcium flux; hits give low values | B-score at 10 µM | actives 0.39% (n = 300,000) | AID 2247;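 active means B-score over 3 SD under the library average, no early fluorescence shift, positive overall ratio signal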
Target sequence (Q9QUQ5 whole entry, looked up): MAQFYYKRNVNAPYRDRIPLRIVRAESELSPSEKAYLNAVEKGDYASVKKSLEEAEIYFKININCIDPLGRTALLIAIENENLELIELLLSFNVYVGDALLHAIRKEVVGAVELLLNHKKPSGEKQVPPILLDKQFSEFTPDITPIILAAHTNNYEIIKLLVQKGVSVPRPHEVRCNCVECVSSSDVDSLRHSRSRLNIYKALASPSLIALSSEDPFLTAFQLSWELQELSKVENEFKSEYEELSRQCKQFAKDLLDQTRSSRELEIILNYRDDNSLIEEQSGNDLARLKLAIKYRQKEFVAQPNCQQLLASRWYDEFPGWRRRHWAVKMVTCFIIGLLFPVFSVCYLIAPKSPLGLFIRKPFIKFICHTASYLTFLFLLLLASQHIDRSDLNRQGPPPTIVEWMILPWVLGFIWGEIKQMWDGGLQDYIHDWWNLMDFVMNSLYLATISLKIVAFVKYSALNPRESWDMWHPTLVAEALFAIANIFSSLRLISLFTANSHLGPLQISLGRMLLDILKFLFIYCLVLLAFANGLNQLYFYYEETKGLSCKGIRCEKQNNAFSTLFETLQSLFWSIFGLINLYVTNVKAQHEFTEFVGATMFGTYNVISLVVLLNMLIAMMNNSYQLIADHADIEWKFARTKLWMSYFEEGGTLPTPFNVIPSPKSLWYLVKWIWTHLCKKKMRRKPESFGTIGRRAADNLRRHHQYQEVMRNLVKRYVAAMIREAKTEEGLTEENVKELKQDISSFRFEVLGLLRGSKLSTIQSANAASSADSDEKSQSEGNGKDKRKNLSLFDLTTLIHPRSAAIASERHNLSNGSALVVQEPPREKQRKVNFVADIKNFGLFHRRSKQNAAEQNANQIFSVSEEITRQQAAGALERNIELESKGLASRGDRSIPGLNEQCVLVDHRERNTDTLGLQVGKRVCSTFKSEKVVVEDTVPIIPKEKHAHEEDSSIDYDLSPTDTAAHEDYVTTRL
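test system = HEK293 cells with stable TRPC4beta plus mu-opioid receptor expression | detection = Fluo4 Ca2+ flux fluorescence | read-out = integrated fluorescence ratio relative to baseline, converted to per-well B score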
TRPC4 PAM: allosteric potentiators of mouse TRPC4 channel | Q9QUQ5 | HEK293 TRPC4beta/mu-opioid, DAMGO EC20, Fluo-4 Ca2+ flux; hits give high values | B-score at 10 µM | actives 0.42% (n = 310,000);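 active means B-score of calcium response area above 5 SD of library B-scores, with initial fluorescence ratio within 5 SD of library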;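 further: B-score of integrated fluorescence ratio over time as area under calcium response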
TRPC6 inh: blocks the mouse TRPC6 cation channel. actives 1.1% (n = 310,000). AID 2553. B-score at 10 µM. HEK293-TRPC6, membrane potential dye, ACh-evoked depolarization; hits give low values;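 active means B-score under library mean minus 3 SD, initial fluorescence not abnormally high, positive integrated signal ratio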;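 further: B-score derived from integrated fluorescence ratio over the kinetic read; more negative B-score means stronger inhibition of depolarization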
TRPC4 agonist: TRPC4 (mouse) channel activation; Q9QUQ5; HEK293 TRPC4beta/mu-opioid, Fluo4 calcium fluorescence; hits give high values; B-score at 10 µM; actives 0.49% (n = 310,000);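 active means B-score above 5 SD of library B-scores, and initial fluorescence ratio not above library mean plus 5 SD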;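 further: positive B-score marks a calcium rise read as TRPC4 activation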
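Test system: HEK293 cells stably co-expressing mouse TRPC4beta and mu-opioid receptor | Schedule: Fluo4 dye loading 45 min at room temperature, 110 s recording | Measured by: Kinetic Fluo4 calcium fluorescence, 5 s baseline at 1 Hz | Evaluation: B score of integrated ratio | Controls: Buffer (low) and maximal DAMGO (high)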
TRPC6 activator: mouse TRPC6 channel activation. Q61143. HEK293-TRPC6 membrane potential dye fluorescence; hits give high values. B-score at 10 µM. actives 0.13% (n = 310,000). AID 2550;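 active means B-score of the integrated fluorescence ratio above library mean plus 3 SD, and starting fluorescence ratio within library mean plus 5 SD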;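 further: higher score means more depolarization so channel activation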
An asterisk follows results filed as active; i = inactive; u = inconclusive. Most compounds without a hit are left out; they make up all but 2.5% or so of the library.

SMILES	Platelet DG rel	TRPC4 inh	TRPC4 PAM	TRPC6 inh	TRPC4 agonist	TRPC6 activator
Cc1[nH]cnc1C(=O)N/N=C/c1c(Cl)cccc1Cl	72*	i	i	i	i	i
COc1cccc(/C=N/Nc2ncccc2[N+](=O)[O-])c1OC	82*	i	i	i	i	i
CCOC(=O)C1(CC2CCCCO2)CCN(Cc2ccccc2-c2ccco2)CC1 (configuration not stated)	11	i	i	i	78*	i
CCn1c(=O)c(C(=O)NNC(=O)c2ccccc2F)c(O)c2ccccc21	-6	i	i	i	114*	i
Cc1sc2ncnc(N3CCC(C(=O)Nc4nc(-c5cccs5)cs4)CC3)c2c1C	-29	i	i	i	i	i
CCOc1ccc2nc(SC3CC(=O)N(c4ccc(C)cc4)C3=O)sc2c1 (configuration not stated)	11	i	i	i	i	i
CCOC(=O)C1(Cc2cccc(F)c2)CCN(Cc2cnn(CC)c2)CC1	2	i	i	i	125*	i
COc1ccccc1N(C(=O)c1ccco1)C(C(=O)NC1CCCCC1)c1cc(OC)c(OC)c(OC)c1 (configuration not stated)	7	i	i	i	i	i
COc1cccc(OCCOCCNCCO)c1	11	i	i	i	89*	i
CSc1ccc(/C=N/NC(=O)c2cccc(O)c2)cc1	72*	i	i	i	i	i
CCC(c1nnnn1CCc1ccccc1)N(Cc1ccco1)Cc1cc2cccc(C)c2[nH]c1=O (configuration not stated)	-7	i	11*	i	i	i
COc1cc(SC)ccc1C(=O)OCC(=O)N1CCN(C(C)=O)CC1	0	i	i	i	i	i
O=c1cc(-c2ccccc2)oc2ccc(O)cc12	5	i	i	i	i	i
O=C(Cc1ccccc1)N1CCCC1c1ccccc1 (configuration not stated)	0	i	i	i	i	i
O=C(O)c1ccc2c(=O)n3c(nc2c1)/C(=C/c1ccccc1C(F)(F)F)CCCC3	-3	i	i	i	i	i
COCc1nc2ccccc2n1CCc1ccccc1	-3	i	i	i	i	i
COc1cc2c(cc1OC)CN(C(=O)CCNS(=O)(=O)c1ccccc1F)CC2	-4	i	i	i	i	i
CCCCCCc1cc2cc(-c3nnc(-c4cc(OC)c(OC)c(OC)c4)o3)c(=O)oc2cc1O	-11	i	40*	i	i	i
O=C(c1cccc([N+](=O)[O-])c1)N1CCCC(C(=O)N2CCCCCC2)C1 (configuration not stated)	5	i	29*	i	i	i
O=C(/C=C/Nc1ccc(Br)cc1F)c1ccccc1	50*	i	i	i	i	i
COc1ccc(C2C(C#N)=C(N)N(c3sc4c(c3C#N)CCCC4)C3=C2C(=O)CC(C)(C)C3)cc1 (configuration not stated)	-3	-5*	i	i	i	i
N#Cc1c(C(F)(F)F)cc(Cc2ccccc2)nc1SCC(=O)NCC(=O)O	-2	i	i	i	i	i
COc1ccc(NC(=O)Cn2nnc(-c3ccccc3NS(=O)(=O)c3ccccc3)n2)cc1	-7	i	i	i	i	i
CCCCn1c(SCN2C(=O)c3ccccc3C2=O)nc2cc(S(N)(=O)=O)ccc21	80*	i	i	i	i	i
Nc1cc(N2CCCCC2)c(Cl)cc1[N+](=O)[O-]	-3	i	i	i	i	i
SMILES	Platelet DG rel	TRPC4 inh	TRPC4 PAM	TRPC6 inh	TRPC4 agonist	TRPC6 activator
CCOC(=O)c1c(C)n(C)c2ccc(OCC(O)CNCCc3ccccc3)cc12 (configuration not stated)	-5	i	21*	i	i	i
CSCCC(NS(=O)(=O)/C=C/c1ccccc1)C(=O)O (configuration not stated)	-97	i	i	i	i	i
CCOC(=O)c1cc2c(=O)n3ccccc3nc2n(C(C)C)c1=NC(=O)c1ccco1	8	i	i	i	i	i
Cc1[nH]c2ccc(C(=O)OCCN(C)C)cc2c1C	-1	i	i	i	i	i
COc1ccc(NC2CCCN(C(=O)c3c(C)noc3C)C2)cc1 (configuration not stated)	-2	i	i	i	i	i
FC(F)(F)c1cc(-c2ccccc2)nc(N2CCCCCC2)n1	21	i	i	i	i	i
CCOc1cc(C(=O)N/N=C/C2CC=CCC2)cc(OCC)c1OCC (configuration not stated)	0	i	i	i	i	i
OC[C@H]1O[C@@H](n2cnc3c(NC4CCCC4)ncnc32)[C@H](O)[C@@H]1O	57*	i	i	i	i	i
COCCCn1c(SCC(=O)c2ccccc2)nc2ccccc2c1=O	-1	i	i	i	i	i
Cn1c(=O)c2sccc2n2c(CCCC(=O)NC3CCN(Cc4ccccc4)CC3)nnc12	5	i	14*	i	i	i
O=C(Nc1ccc(S(=O)(=O)Nc2nccs2)cc1)c1ccc(N2C(=O)c3ccccc3C2=O)cc1	4	i	i	i	i	i
O=C(c1ccccc1F)N1CCN(c2ccc([N+](=O)[O-])cc2-n2cccc2)CC1	-1	i	18*	i	i	i
CN1CCN(Cc2c(C(=O)N/N=C/c3cccc(Br)c3)nnn2-c2nonc2N)CC1	4	i	i	i	43*	i
CCOC(=O)N1CCN(S(=O)(=O)c2ccc(C)c(C)c2)CC1	-5	i	i	i	i	i
C/C(=N\NC(=O)c1ccccc1NC(=O)c1ccc(Cl)cc1)c1ccncc1	96*	i	i	i	i	i
COc1cccc(NC(=O)c2cc([N+](=O)[O-])ccc2N2CCN(C)CC2)c1	-1	i	i	i	i	i
c1ccc(-c2ccc(-c3nc(-c4ccccn4)no3)cc2)cc1	95*	i	i	i	i	i
CCC1CCCCN1CCCNC(=O)c1csc2c1CCCCC2 (configuration not stated)	-20	i	i	i	i	i
